Only some compounds are listed: those with a hit (about 4.8% of all), similar ones and a draw of the others.
STAT1 act – activators of IFN-gamma induced STAT1 signaling; NIH 3T3 STAT1-luciferase reporter, luminescence; 100% = IFN-gamma alone, no compound; activation (% of control), % at 5.5 µM; hit rate 2.6% among 200,000;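 active = activation above the screen-wide mean activation plus 3 SD, cut at about 130% in these data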;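 also: raw ratio to IFN-gamma control signal so 100% means no change and 0% no light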
FLuc stim CS – affects firefly luciferase, flagging false hits in luciferase stimulation screens; P08659; ATPlite luciferase biochemical, luminescence, 10 min; 0 = ATP-free wells, 1 = DMSO control; activation factor at 10 µM; 200,000 tested, under 10 active; AID 1027;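 active = luciferase activation factor, scaled between plate controls, of at least 2 with compound at 10 µM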
Target sequence (P08659 whole entry, looked up): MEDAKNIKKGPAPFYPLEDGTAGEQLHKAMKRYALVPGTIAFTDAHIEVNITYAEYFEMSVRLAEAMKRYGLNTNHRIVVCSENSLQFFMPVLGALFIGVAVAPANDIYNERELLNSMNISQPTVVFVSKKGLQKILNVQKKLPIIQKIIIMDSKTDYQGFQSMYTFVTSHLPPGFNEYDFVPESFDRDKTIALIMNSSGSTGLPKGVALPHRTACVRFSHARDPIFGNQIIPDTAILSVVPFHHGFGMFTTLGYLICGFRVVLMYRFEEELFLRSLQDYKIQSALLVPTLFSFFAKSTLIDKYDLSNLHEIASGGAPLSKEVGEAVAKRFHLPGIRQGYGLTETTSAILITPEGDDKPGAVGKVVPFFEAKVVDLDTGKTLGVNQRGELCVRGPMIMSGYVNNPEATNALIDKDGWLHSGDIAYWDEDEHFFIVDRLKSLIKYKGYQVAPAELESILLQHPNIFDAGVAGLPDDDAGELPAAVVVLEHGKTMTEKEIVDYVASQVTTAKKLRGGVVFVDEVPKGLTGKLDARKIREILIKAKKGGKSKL
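System: cell-free luciferase reagent; medium: PBS as buffer for the ATP substrate; doses: test compounds dosed from 2 mM stocks in 100% DMSO; incubation: 10 min, room temperature; measured by: luminescence from luciferase reaction; read-out: luciferase activation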
APP 5'UTR act – activates APP 5'UTR luciferase reporter. SH-SY5Y APP 5'UTR luciferase reporter, luminescence; zero percent = DMSO vehicle wells. activation, % at 2 µM. hit rate 1% among 190,000;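 active = activation above a set limit, based on mean plus 3 SD of controls, cut at about 140% in these data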
FLuc inh counter – counter-screen for luciferase assay inhibitors: firefly luciferase inhibition. P08659. ATPLite firefly luciferase biochemical luminescence, 10 min. inhibition, % at 10 µM. hit rate 1.5% among 200,000;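 active = inhibition above about 50% when tested at 10 µM, limit read from the data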
NF-kB expr up – raises NF-kB expression in human neuronal cells | NF-kB reporter expression; stronger effect = higher value | fold change at 12.5 µM | hit rate 1.6% among 190,000; in the data active = fold change above about 3.3
APP transl inh – APP translation inhibition. SH-SY5Y APP 5'UTR-luciferase reporter, luminescence. inhibition, % at 2 µM. hit rate 0.82% among 190,000. AID 1285;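 active = inhibition above a set limit, derived from the sample mean plus 3 SD, cut at about 45% in these data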
Starred values were filed as active, the others as inactive; x = no result shown.

SMILES | STAT1 act | FLuc stim CS | APP 5'UTR act | FLuc inh counter | NF-kB expr up | APP transl inh
Cc1nn(Cc2ccccc2)c(Cl)c1C(=O)NCCc1ccccc1 | 149* | 0.9 | 91 | 13 | 4.3* | -91
CC(C)(C)c1ccc(OCc2cnc(Cl)s2)cc1 | 121 | 1 | 55 | 3 | 1.8 | -55
Cc1ccc(C(=O)/C=C\NCc2ccccc2)cc1 | 130* | 0.8 | 14 | 18 | 1.8 | -14
C/C(=N\NC(=O)C(C)Oc1ccc([N+](=O)[O-])cc1)c1ccccn1 (configuration not stated) | 101 | 1 | -63 | -1 | 0.97 | 63*
O=C(C1CCCO1)N1CCN(C(=S)Nc2ccccc2F)CC1 (configuration not stated) | 97 | 1 | 0 | -4 | 0.88 | 0
COc1ccc([N+](=O)[O-])cc1NC(=O)c1ccc(-n2nc(C)cc2C)cc1 | 100 | 1.1 | 18 | -8 | 1.2 | -18
Nc1nc2c(F)c(F)c(F)cc2s1 | 104 | 1.1 | 1 | -6 | 0.98 | -1
CCN1CCC(=NNC(=O)c2ccco2)CC1 | 109 | 1.1 | 43 | -6 | 2 | -43
O=C(c1cnc(-c2ccccc2)s1)c1ccc(Cl)cc1Cl | 105 | 1 | 3 | -3 | 1.2 | -4
O=C(NN=C1C2CC3CC(C2)CC1C3)c1cccs1 | 122 | 1 | 131 | 1 | 2.2 | -131
COc1cccc(C(=O)CN(C(=O)c2ccc(Cl)c(Cl)c2)N2C(=O)C3CCCCC3C2=O)c1 (configuration not stated) | 105 | 1.1 | -6 | -10 | 0.98 | 6
COc1ccc(-c2nc(C#N)c(NCc3ccco3)o2)cc1 | 106 | 0.9 | 70 | 8 | 3.6* | -70
CC(C)(C)NC(=S)NNC(=O)c1ccc2ncccc2c1 | 136* | 0.9 | 82 | 9 | 1 | -82
CSc1nc2ccsc2c(=O)n1-c1ccccn1 | 100 | 1.1 | 14 | -6 | 1 | -14
CCOC(=O)c1nn(-c2c(C)n(C)n(-c3ccccc3)c2=O)cc1O | 100 | 1.1 | 9 | -8 | 1.1 | -9
CC(C)Nc1nc(NC(C)C)nc(N(C#N)CCOc2ccc(Cl)cc2Cl)n1 | 97 | 1 | 20 | -2 | 0.7 | -20
Cc1ccc(C(=O)Nc2c3c(nn2C(C)(C)C)CS(=O)(=O)C3)cc1C | 95 | 1.1 | 8 | -6 | 0.96 | -8
COc1ccc(NC(=O)CSc2nc3ccsc3c(=O)n2CCCCCC(=O)O)cc1 | 93 | 1 | 9 | -4 | 1.1 | -9
Cc1nc(-c2ccccc2)sc1C(=O)NN | 113 | 1.1 | -73 | -7 | 1.1 | 73*
O=C(Nc1ccc(NC(=O)c2ccco2)cc1)c1ccc2c(c1)OCCO2 | 84 | 0.9 | -34 | 8 | 0.76 | 34
O=C(Nc1ncc(Cc2ccc(SC(F)F)cc2)s1)c1ccc(OC(F)F)cc1 | 106 | 1 | -94 | 2 | 1.2 | 94*
CC(=O)N(/N=C1\Sc2ccccc2C1=O)c1ccccc1C | 124 | 1 | 131 | 4 | 5* | -131
O=C(NN1C(=O)c2ccccc2NC1c1ccco1)c1ccc([N+](=O)[O-])cc1 (configuration not stated) | 93 | 1 | -1 | -3 | 1.1 | 1
Clc1ccc2nc(C3CCN(Cc4ccccc4)CC3)[nH]c2c1 | 101 | 1.1 | -1 | -6 | 0.95 | 1
COC(=O)c1ccc(NN=Nc2ccc(C)cc2)cc1 | 137* | 1 | 72 | 3 | 1.7 | -72
SMILES | STAT1 act | FLuc stim CS | APP 5'UTR act | FLuc inh counter | NF-kB expr up | APP transl inh
CCCCOc1ccc(OCCNS(=O)(=O)N(C)C)cc1 | 101 | 1 | 16 | -2 | 1.1 | -16
COc1ccccc1Oc1nc([N+](=O)[O-])nn1CC(N)=O | 94 | 1 | 6 | 5 | 1.2 | -6
CCOC(=O)c1c(C)[nH]c(N=Nc2cccc(C)c2)c1C | 138* | 0.9 | 158* | 13 | 3.4* | -158
C/C(=N\NC(=O)COc1ccccc1[N+](=O)[O-])c1cccs1 | 144* | 0.8 | 41 | 19 | 1.9 | -41
COC(=O)C1C(=O)c2c([nH]c(C(=O)OCC3CCCO3)c2C)CC1C (configuration not stated) | 120 | 0.5 | 89 | 54* | 1.9 | -89
c1ccc(-c2csc(-c3ccncc3)n2)cc1 | 133* | 1 | 7 | 3 | 1.4 | -7
c1ccc2c(Nc3nnc(-c4ccncc4)s3)cccc2c1 | 125 | 0.5 | 70 | 52* | 1.6 | -70
